# Laboratory results published in ChEMBL document CHEMBL1275445, “Low beta-lactamase-negative ampicillin-resistant Haemophilus influenzae strains are best detected by testing amoxicillin susceptibility by the broth microdilution method” (2008).
# Columns and labels:
# Format in all cases: functional
# Haemophilus influenzae [1] = assay: Antibacterial activity against Beta-lactamase negative Haemophilus influenzae assessed as susceptible isolates after 20 to 24 hrs by broth microdilution method
# Outline: (§1)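 CLSI broth microdilution in Mueller-Hinton broth with HTM supplement and yeast extract (5%), inoculum about 5 x 10^5 CFU/ml (checked by colony counts on chocolate agar); 35°C, 20–24 h in 5% CO2. MIC = lowest concentration inhibiting growth; amoxicillin-clavulanic acid at 2:1. β-lactamase status by nitrocephin test.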
# Haemophilus influenzae [2] = assay: Antibacterial activity against Beta-lactamase positive Haemophilus influenzae harboring fst1 mutant gene assessed as resistant isolates after 20 to 24 hrs by Etest method
# Outline: (§2)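 Etest on clinical H. influenzae isolates genotyped by ftsI/blaTEM sequencing. Overnight chocolate-agar colonies were suspended in saline to McFarland 0.5 and swabbed confluently onto 150-mm agar plates. Strips were placed radially, then plates incubated at 35°C in 5% CO2 for 20 to 24 h. MIC read where the inhibition ellipse meets the strip. Values rounded up to the next log2 step.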
# Haemophilus influenzae [3] = assay: Antibacterial activity against Beta-lactamase negative Haemophilus influenzae isolate harboring fst1 mutant gene after 20 to 24 hrs by broth microdilution method
# Outline: (§3)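 Broth microdilution per CLSI on clinical H. influenzae isolates genotyped by ftsI/blaTEM PCR and sequencing. Medium: Mueller-Hinton broth with HTM supplement and yeast extract (5%). Inoculum about 5 x 10^5 CFU/ml, confirmed by colony counts on chocolate agar. Incubation 35°C, 20 to 24 h, 5% CO2. MIC was the lowest concentration inhibiting growth. Amoxicillin-clavulanic acid tested at 2:1. β-lactamase status determined by nitrocefin test.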
# Haemophilus influenzae [4] = assay: Antibacterial activity against Beta-lactamase negative Haemophilus influenzae harboring fst1 mutant gene assessed as susceptible isolates after 20 to 24 hrs by broth microdilution method; outline: as §3
# Haemophilus influenzae [5] = assay: Antibacterial activity against Beta-lactamase positive Haemophilus influenzae isolate after 20 to 24 hrs by Etest method; outline: as §2
# Haemophilus influenzae [6] = assay: Antibacterial activity against Beta-lactamase positive Haemophilus influenzae harboring fst1 mutant gene assessed as susceptible isolates after 20 to 24 hrs by broth microdilution method; outline: as §3
# Haemophilus influenzae [7] = assay: Antibacterial activity against Beta-lactamase positive Haemophilus influenzae assessed as resistant isolates after 20 to 24 hrs by broth microdilution method; outline: as §3
# Haemophilus influenzae [8] = assay: Antibacterial activity against Beta-lactamase negative Haemophilus influenzae harboring fst1 mutant gene assessed as resistant isolates after 20 to 24 hrs by broth microdilution method; outline: as §3
# Haemophilus influenzae [9] = assay: Antibacterial activity against Beta-lactamase positive Haemophilus influenzae isolate after 20 to 24 hrs by broth microdilution method; outline: as §1
# Haemophilus influenzae [10] = assay: Antibacterial activity against Beta-lactamase positive Haemophilus influenzae harboring fst1 mutant gene assessed as susceptible isolates after 20 to 24 hrs by Etest method; outline: as §2
# Haemophilus influenzae [11] = assay: Antibacterial activity against Beta-lactamase positive Haemophilus influenzae isolate harboring fst1 mutant gene after 20 to 24 hrs by broth microdilution method; outline: as §3
# Haemophilus influenzae [12] = assay: Antibacterial activity against Beta-lactamase negative Haemophilus influenzae assessed as resistant isolates after 20 to 24 hrs by Etest method
# Haemophilus influenzae [13] = assay: Antibacterial activity against Beta-lactamase positive Haemophilus influenzae assessed as susceptible isolates after 20 to 24 hrs by broth microdilution method; outline: as §3
# Haemophilus influenzae [14] = assay: Antibacterial activity against Beta-lactamase positive Haemophilus influenzae isolate harboring fst1 mutant gene after 20 to 24 hrs by Etest method; outline: as §2
# Haemophilus influenzae [15] = assay: Antibacterial activity against Beta-lactamase negative Haemophilus influenzae isolate after 20 to 24 hrs by Etest method; outline: as §2
# Haemophilus influenzae [16] = assay: Antibacterial activity against Beta-lactamase negative Haemophilus influenzae isolate harboring fst1 mutant gene after 20 to 24 hrs by Etest method; outline: as §2
# Haemophilus influenzae [17] = assay: Antibacterial activity against Beta-lactamase negative Haemophilus influenzae isolate after 20 to 24 hrs by broth microdilution method; outline: as §3
# Haemophilus influenzae [18] = assay: Antibacterial activity against Beta-lactamase positive Haemophilus influenzae assessed as susceptible isolates after 20 to 24 hrs by Etest method
# Outline: (§4)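 Confluent swab of agar plates with saline suspension of overnight chocolate-agar colonies at McFarland 0.5; Etest strips placed radially; 35°C, 5% CO2, 20–24 h. MIC read where the inhibition ellipse meets the strip, rounded up to next log2 concentration. β-lactamase status by nitrocephin chromogenic cephalosporin test; genotype by ftsI/blaTEM sequencing.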
# Haemophilus influenzae [19] = assay: Antibacterial activity against Beta-lactamase negative Haemophilus influenzae harboring fst1 mutant gene assessed as susceptible isolates after 20 to 24 hrs by Etest method; outline: as §2
# Haemophilus influenzae [20] = assay: Antibacterial activity against Beta-lactamase negative Haemophilus influenzae harboring fst1 mutant gene assessed as resistant isolates after 20 to 24 hrs by Etest method; outline: as §2
# Haemophilus influenzae [21] = assay: Antibacterial activity against Beta-lactamase positive Haemophilus influenzae assessed as resistant isolates after 20 to 24 hrs by Etest method; outline: as §2
# Haemophilus influenzae [22] = assay: Antibacterial activity against Beta-lactamase negative Haemophilus influenzae assessed as resistant isolates after 20 to 24 hrs by broth microdilution method; outline: as §3
# Haemophilus influenzae [23] = assay: Antibacterial activity against Beta-lactamase negative Haemophilus influenzae assessed as susceptible isolates after 20 to 24 hrs by Etest method; outline: as §4
# Haemophilus influenzae [24] = assay: Antibacterial activity against Beta-lactamase positive Haemophilus influenzae harboring fst1 mutant gene assessed as resistant isolates after 20 to 24 hrs by broth microdilution method; outline: as §3
# Haemophilus influenzae [25] = assay: Antibacterial activity against Beta-lactamase negative Haemophilus influenzae isolate after 20 to 24 hrs by broth microdilution method in presence of clavulanic acid
# Outline: (§5)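 Broth microdilution per CLSI, with plates incubated in 5% CO2. Mueller-Hinton broth with HTM supplement and yeast extract (5%). Inoculum about 5 x 10^5 CFU/ml, checked by colony counts on chocolate agar. Amoxicillin-clavulanic acid at 2:1 ratio. 35°C, 20 to 24 h. MIC is the lowest concentration inhibiting growth. Isolates genotyped for ftsI/blaTEM by sequencing; β-lactamase by nitrocefin test.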
# Haemophilus influenzae [26] = assay: Antibacterial activity against Beta-lactamase positive Haemophilus influenzae isolate after 20 to 24 hrs by Etest method in presence of clavulanic acid
# Outline: (§6)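 Etest on clinical H. influenzae isolates genotyped for ftsI and blaTEM by PCR and sequencing; β-lactamase status by nitrocefin chromogenic test. Colonies from overnight chocolate agar suspended in saline to McFarland 0.5, swabbed confluently onto 150-mm agar plates, strips placed radially; 35°C, 5% CO2, 20 to 24 h. MIC read where inhibition ellipse meets strip, rounded up to next log2 concentration.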
# Haemophilus influenzae [27] = assay: Antibacterial activity against Beta-lactamase positive Haemophilus influenzae isolate harboring fst1 mutant gene after 20 to 24 hrs by broth microdilution method in presence of clavulanic acid; outline: as §5
# Haemophilus influenzae [28] = assay: Antibacterial activity against Beta-lactamase negative Haemophilus influenzae isolate after 20 to 24 hrs by Etest method in presence of clavulanic acid; outline: as §6
# Haemophilus influenzae [29] = assay: Antibacterial activity against Beta-lactamase negative Haemophilus influenzae isolate harboring fst1 mutant gene after 20 to 24 hrs by Etest method in presence of clavulanic acid; outline: as §6
# Haemophilus influenzae [30] = assay: Antibacterial activity against Beta-lactamase positive Haemophilus influenzae isolate after 20 to 24 hrs by broth microdilution method in presence of clavulanic acid; outline: as §5
# Haemophilus influenzae [31] = assay: Antibacterial activity against Beta-lactamase positive Haemophilus influenzae isolate harboring fst1 mutant gene after 20 to 24 hrs by Etest method in presence of clavulanic acid; outline: as §6
# Haemophilus influenzae [32] = assay: Antibacterial activity against Beta-lactamase negative Haemophilus influenzae isolate harboring fst1 mutant gene after 20 to 24 hrs by broth microdilution method in presence of clavulanic acid; outline: as §5
# Haemophilus influenzae [33] = assay: Antibacterial activity against Beta-lactamase negative Haemophilus influenzae with PBP3 mutation
# Haemophilus influenzae [34] = assay: Antibacterial activity against Beta-lactamase negative ampicillin-resistant Haemophilus influenzae isolate with SSN motif mutation after 20 to 24 hrs by disk diffusion method using <=29 mm disk
# Outline: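 Disk diffusion per CLSI on HTM base with HTM supplement and yeast extract (5%). Inoculum McFarland 0.5. Incubation 20 to 24 h at 35°C in 5% CO2. Cefixime disk 5 µg. Isolates genotyped for ftsI (SSN motif) by PCR and sequencing. Zone diameter measured.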
# Haemophilus influenzae [35] = assay: Antibacterial activity against Beta-lactamase negative ampicillin-resistant Haemophilus influenzae isolate with SSN motif mutation after 20 to 24 hrs by broth microdilution method; outline: as §3
# Haemophilus influenzae [36] = assay: Antibacterial activity against Beta-lactamase negative ampicillin-resistant Haemophilus influenzae isolate with SSN motif mutation after 20 to 24 hrs by Etest method; outline: as §2
Compound,Activity (Haemophilus influenzae [1]) [%],MIC50 (Haemophilus influenzae [3]) [µg/mL],MIC90 (Haemophilus influenzae [3]) [µg/mL],Activity (Haemophilus influenzae [4]) [%],MIC50 (Haemophilus influenzae [5]) [µg/mL],MIC90 (Haemophilus influenzae [5]) [µg/mL],Activity (Haemophilus influenzae [8]) [%],MIC50 (Haemophilus influenzae [9]) [µg/mL],MIC90 (Haemophilus influenzae [9]) [µg/mL],Activity (Haemophilus influenzae [13]) [%],MIC50 (Haemophilus influenzae [14]) [µg/mL],MIC90 (Haemophilus influenzae [14]) [µg/mL],MIC50 (Haemophilus influenzae [15]) [µg/mL],MIC90 (Haemophilus influenzae [15]) [µg/mL],MIC50 (Haemophilus influenzae [16]) [µg/mL],MIC90 (Haemophilus influenzae [16]) [µg/mL],MIC50 (Haemophilus influenzae [17]) [µg/mL],MIC90 (Haemophilus influenzae [17]) [µg/mL],Activity (Haemophilus influenzae [18]) [%],Activity (Haemophilus influenzae [19]) [%],other results
N[C@@H](C(=O)N[C@@H]1C(=O)N2C(C(=O)O)=C(Cl)CS[C@H]12)c1ccccc1 [CEFACLOR ANHYDROUS],100,8,8,94.1,1,2,0,8,16,0,4,32,1,2,4,16,2,4,100,76.5,Activity (Haemophilus influenzae [2]): 20%; MIC (Haemophilus influenzae [5]): 1 µg/mL; Activity (Haemophilus influenzae [6]): 80%; Activity (Haemophilus influenzae [7]): 5%; Activity (Haemophilus influenzae [10]): 73.3%; MIC50 (Haemophilus influenzae [11]): 8 µg/mL; MIC90 (Haemophilus influenzae [11]): 16 µg/mL; Activity (Haemophilus influenzae [12]): 0%; Activity (Haemophilus influenzae [20]): 5.9%; Activity (Haemophilus influenzae [21]): 0%; Activity (Haemophilus influenzae [22]): 0%; Activity (Haemophilus influenzae [23]): 100%; Activity (Haemophilus influenzae [24]): 0%
CC1(C)S[C@@H]2[C@H](NC(=O)[C@H](N)c3ccc(O)cc3)C(=O)N2[C@H]1C(=O)O [AMOXICILLIN],100,2,4,20.6,4,16,35.3,≥ 64,≥ 64,0,32,64,0.5,0.5,1,2,0.5,0.5,5,67.6,MIC (Haemophilus influenzae [25]): 0.5 µg/mL; MIC (Haemophilus influenzae [26]): 0.25 µg/mL; MIC (Haemophilus influenzae [27]): 1 µg/mL; MIC (Haemophilus influenzae [28]): 0.25 µg/mL; MIC (Haemophilus influenzae [11]): ≥ 32 µg/mL; MIC (Haemophilus influenzae [29]): 0.25 µg/mL; MIC (Haemophilus influenzae [30]): 0.25 µg/mL; MIC (Haemophilus influenzae [17]): 0.5 µg/mL; MIC (Haemophilus influenzae [31]): 0.5 µg/mL; Activity (Haemophilus influenzae [21]): 85%; MIC (Haemophilus influenzae [32]): 0.5 µg/mL; Activity (Haemophilus influenzae [23]): 100%
CC1(C)S[C@@H]2[C@H](NC(=O)[C@H](N)c3ccccc3)C(=O)N2[C@H]1C(=O)O [AMPICILLIN],100,1,2,76.5,4,16,2.9,≥ 32,≥ 32,0,32,64,0.25,0.5,1,2,≤ 0.25,0.5,5,88.2,MIC (Haemophilus influenzae [11]): ≥ 32 µg/mL; MIC (Haemophilus influenzae [17]): ≤ 0.25 µg/mL; MIC (Haemophilus influenzae [33]): >=2 ug; Activity (Haemophilus influenzae [21]): 85%; Activity (Haemophilus influenzae [23]): 100%
C=CC1=C(C(=O)O)N2C(=O)[C@@H](NC(=O)/C(=N\OCC(=O)O)c3csc(N)n3)[C@H]2SC1 [CEFIXIME],,,,,,,,,,,,,,,,,,,,,MIC (Haemophilus influenzae [34]): ≥ 0.5 µg/mL; MIC (Haemophilus influenzae [35]): ≥ 0.5 µg/mL; MIC (Haemophilus influenzae [36]): ≥ 0.5 µg/mL
